# INS-1E ATP HTS: preserves ATP levels in cytokine-treated INS-1E cells; AID 488910; hit rate 0.1% among 20,000; protection from cytokine-induced ATP loss, % at 10 µM; INS-1E cytokine-induced death, ATP luminescence, 48 h; normalised: neutral wells 0, positive control 100;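 active = mean replicate protection from cytokine-induced ATP loss at least 50% and at least 75% of replicates each reaching 50%; inconclusive = meets only one of the two criteria, mean or replicate share; inactive = fails both the mean and replicate share criteria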
#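 Material: INS-1E rat cells; Quantity: 8000 cells/well; Buffer or medium: phenol-red-free RPMI with 5% fetal bovine serum; Probe or stimulus: cytokine cocktail of IFN-γ, TNF-α and IL-1β; Compound dosing: single test concentration per compound, delivered by pin transfer; Incubation: 48 h co-treatment, 10 min post-lysis read; Signal: CellTiter-Glo luminescence.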
# T cruzi intra: intracellular Trypanosoma cruzi inhibition | intracellular Trypanosoma cruzi in host cells, plate reader | AID 651903 | activity score (inhibition), % at 5.01 µM | hit rate 4.9% among 22,000; in the data active = activity score above about 55%; inconclusive = no clear call, values can overlap the other calls;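 note: parasites and compound incubated about four days before reading; 0% = median of neutral control wells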
# A1 apoptosis 2: A1 inhibition read as caspase activation | MEF A1-2A-BIM cells, caspase-Glo luminescence, 3 h; percent of clofoctol response, DMSO zero | 24,000 tested, under 10 active | caspase activation, % (test concentration not listed); in the data active = caspase activation above about 5.9%; inconclusive = no clear call, values can overlap the other calls; inactive = below about 2.2%
#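 Material: A1-2A-BIM-expressing MEF cells. Buffer or medium: RPMI-1640 plus 10% FBS. Incubation: cells settled overnight, compound exposure 3 h at 37 °C, 5% CO2. Signal: Caspase-Glo 3/7 luminescence, 1 h at room temperature.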
# An asterisk follows results filed as active; ? = inconclusive; nt = not tested or not shown. This excerpt belongs to a sample that is enriched for hits.
SMILES,INS-1E ATP HTS,T cruzi intra,A1 apoptosis 2
O=C(N/N=C/c1c(O)cc(O)cc1O)c1ccccc1O,-12.6,-3.6,-7.3
C[C@H](CO)N1C[C@H](C)[C@H](CN(C)C(=O)Nc2ccccc2)Oc2ncc(-c3cccc(C(F)(F)F)c3)cc2C1=O,nt,63.9*,-0.6
O=C1O[C@H](c2ccccc2)[C@H](c2ccccc2)N2[C@H]1[C@@H](C(=O)N1CCN(c3ncccn3)CC1)[C@]1(C(=O)Nc3ccc(C#CCCO)cc31)[C@H]2c1ccc(O)cc1,nt,nt,0.5
C[C@H]1CN([C@@H](C)CO)C(=O)c2cccc(NC(=O)CCCCCC(=O)Nc3ccccc3N)c2O[C@H]1CN(C)Cc1ccc(Cl)c(Cl)c1,8.9,70.0*,1.4
O=C(NO)c1ccc(C(=O)N/N=C/c2ccccc2Br)cc1,-6.3,13.8,-1.6
NC(=O)NCC#Cc1ccc2c(c1)[C@]1(C(=O)N2)[C@H](C(=O)N2CCCCCCC2)[C@H]2C(=O)O[C@H](c3ccccc3)[C@H](c3ccccc3)N2[C@@H]1c1ccc(O)cc1,nt,nt,0.6
C[C@H](CO)N1C[C@H](C)[C@@H](CN(C)Cc2ccc(C(F)(F)F)cc2)OCc2cnnn2CCCC1=O,nt,60.6*,-0.4
Cc1noc(C)c1S(=O)(=O)N(C)C[C@H]1OCCCC[C@@H](C)Oc2ccc(NC(=O)Nc3ccc(C(F)(F)F)cc3)cc2C(=O)N([C@H](C)CO)C[C@@H]1C,-23.1,69.6*,2.2
C=CCOC(=O)[C@H]1[C@@H]2C(=O)O[C@@H](c3ccccc3)[C@@H](c3ccccc3)N2[C@@H](c2ccc(OCCOC(=O)[C@@H]3C[C@@H]4C(=O)N[C@@H](CC(C)C)C(=O)N4[C@@H]3c3cccc(OCCO)c3)cc2)[C@]12C(=O)Nc1ccc(I)cc12,nt,nt,0.5
C[C@@H]1CN([C@@H](C)CO)C(=O)Cc2cc(NC(=O)Nc3ccc(F)cc3)ccc2O[C@H]1CN(C)Cc1ccc(C(=O)Nc2ccccc2N)cc1,nt,nt,-1.0
C[C@H]1CN([C@@H](C)CO)C(=O)c2cc(NS(=O)(=O)c3ccccc3)ccc2O[C@H]1CN(C)Cc1ccc(Cl)c(Cl)c1,nt,51.7*,-0.9
CCCCCCC/C=N/NC(=O)CCCCCCC(=O)O,-1.5,-7.0,nt
C[C@H]1CN([C@@H](C)CO)C(=O)Cc2cc(NC(=O)Nc3ccc4c(c3)OCO4)ccc2O[C@@H]1CN(C)Cc1ccc(C(F)(F)F)cc1,-41.8,71.3*,0.0
O=C(O)CCCCCC(=O)N/N=C/c1ccc(O)cc1Br,-9.3,-18.7,0.4
C[C@@H]1CN([C@H](C)CO)C(=O)Cc2cc(NC(=O)Nc3cccc4ccccc34)ccc2O[C@H]1CN(C)Cc1ccc(C(F)(F)F)cc1,-53.8,58.7*,0.2
C[C@@H]1CCCCO[C@@H](CN(C)Cc2ccc(C(=O)Nc3ccccc3N)cc2)[C@@H](C)CN([C@H](C)CO)C(=O)c2cc(NS(C)(=O)=O)ccc2O1,-14.6,56.3*,-0.3
C[C@@H]1CCCCO[C@H](CN(C)Cc2ccc(Cl)c(Cl)c2)[C@@H](C)CN([C@H](C)CO)C(=O)c2cc(NC(=O)Nc3ccc(F)cc3)ccc2O1,-9.0,85.9*,-0.1
C[C@@H]1CCCCO[C@@H](CN(C)Cc2ccc(Cl)c(Cl)c2)[C@@H](C)CN([C@H](C)CO)C(=O)c2cc(NC(=O)CCC(F)(F)F)ccc2O1,-32.2,63.1*,nt
C[C@@H]1CN([C@H](C)CO)C(=O)Cc2cc(NS(=O)(=O)c3ccc(Cl)cc3)ccc2O[C@@H]1CN(C)S(=O)(=O)c1ccc(F)cc1,3.0,66.9*,nt
C=CCOC(=O)[C@@H]1[C@H]2C(=O)O[C@H](c3ccccc3)[C@H](c3ccccc3)N2[C@H](c2ccc(OCCOC(=O)[C@@H]3C[C@@H]4C(=O)N[C@@H](Cc5ccccc5)C(=O)N4[C@@H]3c3cccc(OCCO)c3)cc2)[C@@]12C(=O)Nc1ccc(I)cc12,nt,nt,0.0
COc1ccc(C#Cc2cnc3c(c2)C(=O)N([C@H](C)CO)C[C@H](C)[C@H](CN(C)Cc2ccccc2)O3)cc1OC,nt,15.4,-0.2
C[C@H]1CN([C@@H](C)CO)C(=O)c2cc(NC(=O)Nc3cccc4ccccc34)ccc2O[C@H]1CN(C)Cc1ccc(Cl)c(Cl)c1,nt,47.7,-1.3
O=C1O[C@@H](c2ccccc2)[C@@H](c2ccccc2)N2[C@@H](c3ccccc3OCCO)[C@]3(C(=O)Nc4ccccc43)[C@@H](C(=O)NC[C@H](O)c3ccccc3)[C@H]12,nt,nt,-0.1
C[C@@H]1CN([C@H](C)CO)C(=O)Cc2cc(NC(=O)Nc3cccc4ccccc34)ccc2O[C@@H]1CN(C)Cc1ccc(Cl)c(Cl)c1,-22.0,68.1*,nt
Cc1noc(C)c1S(=O)(=O)Nc1ccc2c(c1)C(=O)N([C@H](C)CO)C[C@@H](C)[C@H](CN(C)C(=O)Nc1ccc(C(F)(F)F)cc1)OCCCC[C@@H](C)O2,nt,nt,-1.3
SMILES,INS-1E ATP HTS,T cruzi intra,A1 apoptosis 2
C[C@@H]1CN([C@@H](C)CO)C(=O)CCCn2cc(nn2)CO[C@@H]1CN(C)C(=O)NC1CCCC1,nt,-10.5,-1.7
Cc1ccc(S(=O)(=O)N(C)C[C@H]2Oc3ccc(NS(=O)(=O)c4ccc(Cl)cc4)cc3C(=O)N([C@@H](C)CO)C[C@@H]2C)cc1,4.2,7.8,nt
Cc1noc(C)c1NC(=O)N(C)C[C@@H]1OCCCC[C@@H](C)Oc2ccc(NC(=O)Nc3ccc4c(c3)OCO4)cc2C(=O)N([C@@H](C)CO)C[C@H]1C,nt,nt,-0.7
Cc1noc(C)c1S(=O)(=O)Nc1ccc2c(c1)C(=O)N([C@H](C)CO)C[C@@H](C)[C@@H](CN(C)Cc1ccc(Cl)c(Cl)c1)O2,-7.8,4.6,nt
O=C(CCCCCCC(=O)Nc1ccccc1O)N/N=C/c1cc(Br)cc([N+](=O)[O-])c1O,-13.2,6.6,-1.3
C[C@H](CO)N1C[C@H](C)[C@@H](CN(C)Cc2ccc(C(=O)Nc3ccccc3N)cc2)Oc2ccc(NC(=O)Cn3cnnn3)cc2C1=O,-10.9,69.0*,nt
C[C@@H]1CN([C@@H](C)CO)C(=O)c2cccc(NS(=O)(=O)c3ccc(Cl)cc3)c2O[C@@H]1CN(C)C(=O)Nc1ccc(C(F)(F)F)cc1,-90.9,82.6*,-0.2
C[C@@H]1CN([C@H](C)CO)C(=O)Cc2cc(NS(=O)(=O)c3cccs3)ccc2O[C@@H]1CN(C)Cc1ccc(C(=O)Nc2ccccc2N)cc1,-7.0,42.2,0.6
C[C@@H]1CCCCO[C@@H](CN(C)C(=O)Nc2ccc(C(F)(F)F)cc2)[C@H](C)CN([C@H](C)CO)C(=O)c2cc(NC(=O)Nc3cccc4ccccc34)ccc2O1,nt,nt,-0.1
O=C(CCCCCCC(=O)Nc1ccccc1O)NN=C1CCCCCC1,12.0,-3.5,-1.5
C[C@@H]1CN([C@@H](C)CO)C(=O)c2cccc(NS(=O)(=O)c3ccc(Cl)cc3)c2O[C@H]1CN(C)Cc1ccc(C(=O)Nc2ccccc2N)cc1,-1.3,56.0*,-1.0
C=CCNC(=O)[C@H]1[C@@H]2C(=O)O[C@@H](c3ccccc3)[C@@H](c3ccccc3)N2[C@@H](c2ccccc2OCCO)[C@]12C(=O)Nc1ccccc12,nt,nt,-0.9
C[C@@H]1CN([C@H](C)CO)C(=O)c2cccc(NC(=O)Nc3ccc(C(F)(F)F)cc3)c2O[C@H]1CN(C)C(=O)Nc1ccc2c(c1)OCO2,-56.4,66.4*,-0.1
C[C@@H]1CN([C@H](C)CO)C(=O)Cc2cc(NC(=O)Cc3cn(C)c4ccccc34)ccc2O[C@@H]1CN(C)Cc1ccc(C(=O)O)cc1,2.4,-4.8,-0.2
Cc1noc(C)c1S(=O)(=O)Nc1ccc2c(c1)C(=O)N([C@H](C)CO)C[C@H](C)[C@@H](CN(C)C(=O)Nc1ccc(C(F)(F)F)cc1)O2,4.1,6.8,nt
O=C(CCCCCCC(=O)Nc1ccccc1O)N/N=C/c1ccc(-n2ccnc2)cc1,10.8,-1.0,0.4

# Screening data from PubChem.
